Only some compounds are listed: those with a hit (about 4% of all), similar ones and a draw of the others.
OX1R antag-1 – OX1R (HCRTR1) antagonists, primary screen, fluorescence, CHO/OX1R cells, Fluo-8 calcium, orexin A. inhibition, % at 5 µM. Fluo-8 calcium fluorescence. 330,000 tested, 0.43% active;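 active = inhibition above its plate's threshold, mean inhibition of all tested compounds on the plate plus 3 SD, cut at about 37% in these data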
NTR1 agonist – agonists of human NTR1, primary screen, imaging, U2OS cells, beta-arrestin-GFP, high content; Neurotensin receptor type 1 (Homo sapiens), P30989; NTR1-U2OS beta-arrestin-GFP spot imaging, agonist mode; activation, % at 20 µM; 330,000 tested, 0.17% active; AID 493036, 2011;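 active = activation at or above 40% of the spot to cytoplasm intensity ratio, with at least 20 cells analyzed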
Target sequence (P30989 whole entry, looked up): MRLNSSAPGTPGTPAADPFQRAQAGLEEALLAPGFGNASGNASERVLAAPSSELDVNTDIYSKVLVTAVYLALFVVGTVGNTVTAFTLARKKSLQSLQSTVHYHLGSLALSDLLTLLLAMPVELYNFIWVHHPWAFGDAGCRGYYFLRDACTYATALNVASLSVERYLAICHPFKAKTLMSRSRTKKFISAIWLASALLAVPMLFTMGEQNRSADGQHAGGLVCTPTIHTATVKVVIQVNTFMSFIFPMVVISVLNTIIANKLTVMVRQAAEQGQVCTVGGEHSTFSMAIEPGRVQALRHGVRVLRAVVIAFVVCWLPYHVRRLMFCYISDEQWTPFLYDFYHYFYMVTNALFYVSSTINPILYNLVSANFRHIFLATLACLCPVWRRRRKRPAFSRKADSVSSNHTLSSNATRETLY
OX1R antag-2 – antagonists of human orexin 1 receptor (OX1R); Orexin/Hypocretin receptor type 1 (Homo sapiens), O43613; 330,000 tested, 1.8% active; AID 485270, 2010; inhibition, % at 6.6 µM; OX1R-expressing cells, FRET antagonist read-out; in the data active = inhibition mostly above about 38%, no sharp cut-off; inactive = mostly below about 40%
CHO parental Ca – ATP-evoked calcium signal inhibitors, parental CHO, primary screen, counter-screen for OX1R antagonist project, cell-based, fluorescence, Fluo-8 calcium dye; inhibition, % at 5.6 µM; 330,000 tested, 0.63% active; parental CHO-K1, ATP-induced calcium, Fluo-8 fluorescence;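 active = inhibition above that plate's mean sample inhibition plus 3 SD, cut at about 26% in these data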
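material = parental CHO cells | also added = ATP as calcium-mobilizing challenge | dosing = single point at 5.6 µM | detection = intracellular calcium via Fluo-8 no-wash fluorescent dye | read-out = % inhibition | benchmarks = low control ATP plus DMSO, high control DMSO only | repeats = one well per compound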
TAAR1 agonist – human TAAR1 agonists, primary screen, Fluo-8 calcium fluorescence, CHO RD-HGA16 cells. vehicle wells 0%, saturating PEA agonist 100%. 360,000 tested, 0.99% active. activation, % at 3 µM. Trace amine-associated receptor 1 (Homo sapiens), Q96RJ0. AID 624467, 2012;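 active = activation above the mean activation of all test compounds in the run plus 3 SD, cut at about 38% in these data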
Target sequence (Q96RJ0 whole entry, looked up): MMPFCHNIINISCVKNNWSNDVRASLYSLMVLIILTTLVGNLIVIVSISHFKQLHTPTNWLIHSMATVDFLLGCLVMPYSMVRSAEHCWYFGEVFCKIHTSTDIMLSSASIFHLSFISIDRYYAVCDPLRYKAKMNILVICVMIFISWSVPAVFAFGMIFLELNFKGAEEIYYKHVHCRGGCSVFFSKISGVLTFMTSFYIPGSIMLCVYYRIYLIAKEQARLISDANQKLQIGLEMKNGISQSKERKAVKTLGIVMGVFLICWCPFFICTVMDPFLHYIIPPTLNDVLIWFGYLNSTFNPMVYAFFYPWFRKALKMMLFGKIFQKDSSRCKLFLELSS
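System: CHO-derived RD-HGA16 cells with stable Gα16 and human TAAR1 / Times: 17-24 h plating, Fluo-8 75 min 37 °C, 30 min RT / Technique: calcium-sensitive Fluo-8 signal, excitation 470-495, emission 515-575 nm / Measure: % activation relative to PEA EC100 response / Benchmarks: DMSO and PEA EC100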
TAAR1 antagonist – human TAAR1 antagonists, primary screen, Fluo-8 calcium fluorescence, CHO RD-HGA16 cells; Trace amine-associated receptor 1 (Homo sapiens), Q96RJ0; antagonist; inhibition, % at 3 µM; 360,000 tested, 1.5% active; AID 624466, 2012;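 active = inhibition above a per-plate cutoff, the mean inhibition of test compounds on that plate plus 3 SD, cut at about 49% in these data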
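Test system: hTAAR1-expressing CHO RD-HGA16 cells, Gα16-coupled; Probe or stimulus: EC80 β-phenethylamine stimulus; Compound dosing: single nominal final test compound concentration of 3 µM; Timing: 140 s kinetic read after compound, 140 s after agonist; Signal: Fluo-8 calcium-sensitive fluorescence; Measure: % inhibition of agonist calcium response; Controls: DMSO and EC80 PEA controls.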
TAAR1 nonsel count – nonselective antagonists in TAAR1 counter-screen cells, counter-screen for hTAAR1 antagonist project, cell-based, fluorescence, calcium. shares compounds with TAAR1 antagonist. counterscreen cell line, antagonist mode. inhibition, % at 3 µM. 2,400 tested, 77% active; in the data active = inhibition above about 22%;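 also: CHO-Ga16 host cells stimulated with ATP at an EC80 level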
TAAR1 antag conf – human TAAR1 antagonists, retest of hits, confirmation, cell-based, fluorescence. shares compounds with TAAR1 antagonist. 2,400 tested, 40% active. TAAR1-expressing cells, fluorescence antagonist read-out. inhibition, % at 3 µM; in the data active = inhibition above about 49%;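 also: CHO-Ga16 host cells challenged with agonist PEA near its EC80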
Ga16 nonsel ag – calcium activation in Ga16-expressing cells, counter-screen for TAAR1 antagonist project, cell-based, fluorescence | activation, % at 3 µM | AID 651953, 2012 | shares compounds with TAAR1 antagonist | 2,400 tested, 18% active | agonist counterscreen; in the data active = activation above about 12%
TAAR1 ag counter – TAAR1 activation by candidate antagonists – cell-based, fluorescence, counter-screen for TAAR1 antagonist project; 2,400 tested, 2% active; activation, % at 3 µM; shares compounds with TAAR1 antagonist; hTAAR1 cell line, agonist mode; in the data active = activation above about 37%;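 also: CHO cells stably expressing TAAR1 with calcium dye readout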
Of the large screens only hits and unclear results are named; the others gave an inactive call (follow-up assays come after a bar, where shown).

CC(C(=O)Nc1nc(-c2ccc(F)c(F)c2)cs1)N1C(=O)C2CC=CCC2C1=O (stereo unspecified)	TAAR1 antagonist 78 | TAAR1 nonsel count 45 | TAAR1 antag conf 60 | Ga16 nonsel ag inactive | TAAR1 ag counter inactive
CC(C)(C)c1ccc(S(=O)(=O)N2CCN(c3ccccn3)CC2)cc1	none
CCN1C(=O)CC(C(=O)Nc2ccc(F)cc2)SC1=Nc1cccc(OC)c1 (stereo unspecified)	none
CCOc1cc(N2CCOCC2)c(OCC)cc1NC(=O)CSc1nnc(N)s1	TAAR1 antagonist 100 | TAAR1 nonsel count inactive | TAAR1 antag conf inactive | Ga16 nonsel ag inactive | TAAR1 ag counter inactive
CCOC(=O)c1c(/N=C/C2=C(O)CC(C)(C)CC2=O)sc2c1CCCC2	none
Cc1ccc(S(=O)(=O)N2C[C@H]3C(=O)C[C@@H](c4ccccc4)N(S(=O)(=O)c4ccccc4C)[C@H]3C[C@H]2c2ccccc2)cc1	none (no result: OX1R antag-1, NTR1 agonist, OX1R antag-2, CHO parental Ca)
C=CCn1c(SCC(=O)NC2(C)CCS(=O)(=O)C2)nc2ccccc21 (stereo unspecified)	none
CC(=O)NC(NC(=S)Nc1cccc(Br)c1)C(Cl)(Cl)Cl (stereo unspecified)	none
c1ccc2[nH]c(CSc3ncnc4c3oc3ccccc34)nc2c1	none
Cc1cc(C)c(C(=O)COC(=O)C2CC3CCCC(C2)C3=O)c(C)c1 (stereo unspecified)	none
CCN=C(NCC)SC1CC(=O)N(c2ccc(OC)cc2)C1=O (stereo unspecified)	TAAR1 antagonist 65 | TAAR1 nonsel count 30 | TAAR1 antag conf 55 | Ga16 nonsel ag 12 | TAAR1 ag counter inactive
CCOc1ccccc1N(CC(=O)Nc1cccc(OC)c1)S(=O)(=O)c1ccccc1	TAAR1 antagonist 52 | TAAR1 nonsel count inactive | TAAR1 antag conf inactive | Ga16 nonsel ag inactive | TAAR1 ag counter inactive
Cc1c(C(=O)N2CCN(c3ccccc3)CC2)oc2c1C(=O)CC(C)(C)C2	TAAR1 antagonist 67.5 | TAAR1 nonsel count 30.4 | TAAR1 antag conf 53.3 | Ga16 nonsel ag inactive | TAAR1 ag counter inactive
COc1ccc(CNC(=O)COc2cc3c(c4oc(=O)cc(C)c24)CCC(C)(C)O3)cc1OC	OX1R antag-2 42.5, TAAR1 antagonist 61.7 | TAAR1 nonsel count 22.7 | TAAR1 antag conf inactive | Ga16 nonsel ag inactive | TAAR1 ag counter inactive
C=C(C)C(=O)OCC(O)COc1ccc(C(C)(C)c2ccc(OCC(O)COC(=O)C(=C)C)cc2)cc1 (stereo unspecified)	CHO parental Ca 57, TAAR1 antagonist 92 | TAAR1 nonsel count 55 | TAAR1 antag conf 70 | Ga16 nonsel ag 19 | TAAR1 ag counter inactive
COc1ccc(CC(=O)Nc2cccc(-c3nnc(-c4ccccc4)o3)c2)cc1OC	TAAR1 antagonist 71.4 (no result: OX1R antag-1, NTR1 agonist, OX1R antag-2, CHO parental Ca) | TAAR1 nonsel count 56.7 | TAAR1 antag conf 72.5 | Ga16 nonsel ag 18.1 | TAAR1 ag counter inactive
CCN(CC(=O)Nc1cc(Cl)ccc1C)C(=O)C1CCN(c2ncnc3sc(C)c(C)c23)CC1	TAAR1 antagonist 82.7 (no result: OX1R antag-1, NTR1 agonist, OX1R antag-2, CHO parental Ca) | TAAR1 nonsel count 34.1 | TAAR1 antag conf 53.7 | Ga16 nonsel ag inactive | TAAR1 ag counter inactive
CCCCn1c(=O)n(CC(=O)NCc2ccc(C)cc2)c(=O)c2c1nc(CO)n2CCC	TAAR1 antagonist 50.3 | TAAR1 nonsel count 21.9 | TAAR1 antag conf inactive | Ga16 nonsel ag inactive | TAAR1 ag counter inactive
Cc1ccc(S(=O)(=O)Nc2cccc(C(=O)NCc3ccccn3)c2)cc1F	none
CCc1ccc(N/C(SCc2cccc(F)c2)=C(/C#N)C(=O)NCc2ccco2)cc1	TAAR1 antagonist 50 | TAAR1 nonsel count inactive | TAAR1 antag conf inactive | Ga16 nonsel ag inactive | TAAR1 ag counter inactive
O=C(COC(=O)c1cccs1)NCCc1ccc(F)cc1	none (no result: OX1R antag-1, OX1R antag-2, CHO parental Ca)
CCN(CC)C(=O)c1cccc(-c2csc(C(C)(O)c3ccccc3)n2)c1 (stereo unspecified)	none (no result: OX1R antag-1, NTR1 agonist, OX1R antag-2, CHO parental Ca)
CCN(CC(=O)Nc1c(F)cccc1F)C(=O)CSc1ccccc1	TAAR1 antagonist 97 | TAAR1 nonsel count inactive | TAAR1 antag conf inactive | Ga16 nonsel ag inactive | TAAR1 ag counter inactive
COc1cc(F)ccc1Oc1cccc2c1S(=O)(=O)N(C1CC1)C[C@@H](COCc1ccccc1)O2	none (no result: OX1R antag-1, NTR1 agonist, OX1R antag-2, CHO parental Ca)
C[C@H](NC(=O)c1nc[nH]c1C(=O)NCC(=O)OCc1ccccc1)c1ccccc1	TAAR1 antagonist 64 | TAAR1 nonsel count 32 | TAAR1 antag conf 50 | Ga16 nonsel ag inactive | TAAR1 ag counter inactive
Cc1c(C)c2c(OCC(=O)NCc3ccco3)cc3c(c2oc1=O)CCC(C)(C)O3	none
CCN1CCN(c2ncnc3c2cnn3-c2ccc(Cl)cc2)CC1	none
COc1cccc(C(=O)N(Cc2ccc(N(C)C)cc2)C2CCS(=O)(=O)C2)c1 (stereo unspecified)	TAAR1 antagonist 106 | TAAR1 nonsel count inactive | TAAR1 antag conf inactive | Ga16 nonsel ag inactive | TAAR1 ag counter inactive
COc1ccccc1CNC(=O)[C@@H]1CCCN1S(=O)(=O)c1ccc(C)cc1	none
O=C(NCCN1CCOCC1)c1ccccc1N1C(=O)[C@@H]2Cc3c([nH]c4ccccc34)C(c3ccccc3)N2C1=O (stereo partly specified)	none
COc1cc(-c2cc(C(=O)Nc3ccc(O)cc3)c3ccccc3n2)cc(OC)c1OC	TAAR1 antagonist 58 | TAAR1 nonsel count 27 | TAAR1 antag conf inactive | Ga16 nonsel ag inactive | TAAR1 ag counter inactive
C[C@@H]1NC(=O)N(CCCn2ccnc2)C1=O	none
COc1cc(-c2cc(C(=O)Nc3nc4ccccc4s3)c3ccccc3n2)cc(OC)c1OC	TAAR1 antagonist 58 | TAAR1 nonsel count 37 | TAAR1 antag conf inactive | Ga16 nonsel ag inactive | TAAR1 ag counter inactive
Cc1nc2scc(-c3ccccc3)c2c(=O)n1N=C1C=CC(=O)C=C1	TAAR1 antagonist 62 (no result: OX1R antag-1, OX1R antag-2, CHO parental Ca) | TAAR1 nonsel count 56 | TAAR1 antag conf 54 | Ga16 nonsel ag inactive | TAAR1 ag counter inactive

Assay outcomes: PubChem BioAssay, several laboratories
